Legend:
Glutamate NMDA receptor = experiment: Binding affinity against phencyclidine (PCP) site of N-methyl-D-aspartate glutamate receptor from rat brain, using [3H]- TCP as radioligand.
Method in brief: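 Male Sprague-Dawley rat whole-brain membranes, washed by repeated homogenization/centrifugation in 50 mM Tris-HCl pH 7.7, frozen at -70 °C, assayed in 5 mM Tris-HCl at 0.5 mg protein/tube. [3H]TCP about 1 nM final with varying compound concentrations, 25 min at room temperature. Nonspecific binding with 100 μM PCP. Filtration, scintillation counting, Ki calculated. At least three determinations in triplicate.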

[1] = Neuroprotection was determined against NMDA induced cell death in cultured mouse cortical neuron.; format: functional
Method in brief: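 Primary cortical neurons from Swiss-Webster mouse embryos at 16 days post conception, trypsinized, plated at 50 000 cells/well, cytosine arabinoside from day 5, used on day 13. Cells were washed and exposed 30 min to 500 µM NMDA with or without varying concentrations of test agent in MEM, then returned to MEM alone. MK-801 10 µM served as positive control.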

In the case of CCOC1(OCC)C2c3ccccc3C([n+]3ccn(Cc4ccccc4)c32)C1(C)C (configuration not stated), the Ki (Glutamate NMDA receptor) is reported as 10 nM.

For c1ccc(CCCn2cc[n+]3c2C2c4ccccc4C3CC2(c2ccoc2)c2ccoc2)cc1 (configuration not stated), the Ki (Glutamate NMDA receptor) was 68 nM.

Compound CCOC1(OCC)C2c3ccccc3C([n+]3cnn(C)c32)C1(C)C (configuration not stated) has a Ki (Glutamate NMDA receptor) of 30 nM.

With c1ccc2c(c1)C1CC(c3ccoc3)(c3ccoc3)C2c2n(Cc3ccc4ccccc4c3)cc[n+]21 (configuration not stated) the Ki (Glutamate NMDA receptor) was 330 nM.

For CCCCn1cc[n+]2c1C1c3ccccc3C2CC1(c1ccoc1)c1ccoc1 (configuration not stated), the Ki (Glutamate NMDA receptor) was 36 nM.

Compound CCOC1(OCC)C2c3ccccc3C([n+]3ccccc32)C1(C)C (configuration not stated) has an IC50 [1] of 60 nM.

Work on c1ccc2c(c1)C1CC(c3ccoc3)(c3ccoc3)C2c2scc[n+]21 (configuration not stated) yielded a Ki (Glutamate NMDA receptor) of 2.9 nM and an IC50 [1] of 50 nM.

Compound C1=C[N+]2=C(C1c1cccc3ccccc13)C1c3ccccc3C2CC1(c1ccoc1)c1ccoc1 (configuration not stated) has a Ki (Glutamate NMDA receptor) of 329 nM.

c1ccc(-n2cc[n+]3c2C2c4ccccc4C3CC2(c2ccoc2)c2ccoc2)cc1 (configuration not stated) gave a Ki (Glutamate NMDA receptor) of 52 nM.

C[C@]12N[C@H](Cc3ccccc31)c1ccccc12 [DIZOCILPINE] gave an IC50 [1] of 67 nM.

Work on c1ccc(Cn2cc[n+]3c2C2c4ccccc4C3CC2(c2ccoc2)c2ccoc2)cc1 (configuration not stated) yielded a Ki (Glutamate NMDA receptor) of 7.7 nM and an IC50 [1] of 42 nM.

In the case of Cn1nc[n+]2c1C1c3ccccc3C2CC1(c1ccoc1)c1ccoc1 (configuration not stated), the Ki (Glutamate NMDA receptor) is reported as 14 nM.

In the case of CCOC1(OCC)C2c3ccccc3C([n+]3ccn(C)c32)C1(C)C (configuration not stated), the Ki (Glutamate NMDA receptor) is reported as 8.2 nM and the IC50 [1] is reported as 53 nM.

For CCOC1(OCC)C2c3ccccc3C([n+]3ccsc32)C1(C)C (configuration not stated), the Ki (Glutamate NMDA receptor) was 6.1 nM and the IC50 [1] was 173 nM.

c1ccc(C(c2ccccc2)n2cc[n+]3c2C2c4ccccc4C3CC2(c2ccoc2)c2ccoc2)cc1 (configuration not stated) gave a Ki (Glutamate NMDA receptor) of 306 nM.

c1ccc2c(c1)C1CC(c3ccoc3)(c3ccoc3)C2c2cccc[n+]21 (configuration not stated) showed an IC50 [1] of 45 nM.

Compound Cn1cc[n+]2c1C1c3ccccc3C2CC1(c1ccoc1)c1ccoc1 (configuration not stated) has a Ki (Glutamate NMDA receptor) of 2.9 nM and an IC50 [1] of 257 nM.

— ChEMBL document CHEMBL1128370, “Novel NMDA antagonists: replacement of the pyridinium ring of 6,11-ethanobenzo[b]quinolizinium cations with heteroisoquinolinium cations” (J Med Chem, 1995)
